In PMC2704382 (Cell, 2009):

Experiments:
GSK3β [1] = assay type: binding; conditions: GST-tagged DISC1 fragments, purified His-tagged GSK3β, in vitro
GSK3β [2] = assay: In vitro GSK3β kinase assay; assay type: biochemical; conditions: 2 µM protein
AHPs = assay: AHP cell proliferation assay; assay type: cell-based; conditions: 200 ng/ml in culture medium; cell numbers counted for 2 days; n=3
How it was run: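 Adult hippocampal progenitors transduced 2 days with GFP-expressing lentivirus (control, DISC1 shRNA or WT-hDISC1), then FACS-sorted on GFP. 2×10^4 cells seeded per well in medium with recombinant Wnt3a (200 ng/ml) or vehicle. Cells counted each day for 2 days; n=3.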

B1: DISC1 356–595: GST-tagged DISC1 protein fragment spanning residues 356–595 (protein)
chain: LKLQKCQEKVVEDGDYDTAETLRQRLEELEQEKGRLSWALPSQQPALRSFLGYLAAQIQVALHGATQRAGSDDPEAPLEGQLRTTAQDSLPASITRRDWLIREKQRLQKEIEALQARMSALEAKEKRLSQELEEQEVLLRWPGCDLMALVAQMSPGQLQEVSKALGETLTSANQAPFQVEPPETLRSLRERTKSLNLAVRELTAQVCSGEKLCSSLRRRLSDLDTRLPALLEAKMLALSG
modifications: left off: GST, end not stated, kept
- Interaction with GSK3β (GSK3β [1]): strong interactions
- Inhibition of GSK3β autophosphorylation (GSK3β [2]): started to inhibit

B2: DISC1 221–355: GST-tagged DISC1 protein fragment spanning 221–355 (protein, UniProt Q9NRI5 221-355, looked up, fragment)
chain: GERGEAEGCPPSREAESHCQSPQEMGAKAASLDGPHEDPRCLSRPFSLLATRVSADLAQAARNSSRPERDMHSLPDMDPGSSSSLDPSLAGCGGDGSSGSGDAHSWDTLLRKWEPVLRDCLLRNRRQMEVISLRL
modifications: GST tag
- Inhibition of GSK3β autophosphorylation (GSK3β [2]): started to inhibit

B3: Wnt3a: recombinant Wnt3a protein (protein, UniProt P56704 19-352, looked up)
Protein Wnt-3a: SYPIWWSLAVGPQYSSLGSQPILCASIPGLVPKQLRFCRNYVEIMPSVAEGIKIGIQECQHQFRGRRWNCTTVHDSLAIFGPVLDKATRESAFVHAIASAGVAFAVTRSCAEGTAAICGCSSRHQGSPGKGWKWGGCSEDIEFGGMVSREFADARENRPDARSAMNRHNNEAGRQAIASHMHLKCKCHGLSGSCEVKTCWWSQPDFRAIGDFLKDKYDSASEMVVEKHRESRGWVETLRPRYTYFKVPTERDLVYYEASPNFCEPNPETGSFGTRDRTCNVSSHGIDGCDLLCCGRGHNARAERRREKCRCVFHWCCYVSCQECTRVYDVHTCK
- Proliferation of AHPs (AHPs): significantly stimulated
